Drawing on ChEMBL document CHEMBL1649424, “Design, synthesis, and biological activity of novel 5-((arylfuran/1H-pyrrol-2-yl)methylene)-2-thioxo-3-(3-(trifluoromethyl)phenyl)thiazolidin-4-ones as HIV-1 fusion inhibitors targeting gp41” (J Med Chem, 2011), this text covers CC50, EC50 and selectivity ratio for 3 compounds.

Data set [1] is described as follows: Cytotoxicity against human MT2 cells after 4 days by XTT assay. The class given is cell-based. A digest of the protocol:
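Cells (5 × 10⁵/mL) mixed with equal volume of compound at graded concentrations and held 4 days at 37 °C. XTT (1 mg/mL) containing 0.02 μM phenazine methosulphate added, then 4 h at 37 °C. Absorbance read at 450 nm. CC₅₀ by CalcuSyn.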
In general terms: Formazan colour is commonly taken as a measure of viable cells.

For data set [2], the system named is Human immunodeficiency virus 1. Briefly: Antiviral activity against HIV1 3B infected in human MT2 cells assessed as inhibition viral p24 antigen production after 4 days by ELISA. The format is functional, organism-based. Particulars: Human immunodeficiency virus 1, 3B, MT2, 96 h. Background: In an ELISA, binding on a coated surface is turned into a signal by an enzyme label.

A short description of data set [3]: Selectivity index, ratio of CC50 for human MT2 cells to EC50 for HIV1 3B infected in human MT2 cells. The format is toxicity, cell-based. As to conditions: MT2 cells (CC50) and HIV1 3B infected MT2 cells (EC50). A digest of the protocol:
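Selectivity index taken as MT-2 CC₅₀ (XTT, 4 days) divided by EC₅₀ against HIV-1 IIIB infection (p24 ELISA).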

In data set [4] the test system is Human immunodeficiency virus 1. Briefly: Antiviral activity against HIV1 isolate 92US657 infected in human MT2 cells assessed as inhibition viral p24 antigen production after 4 days by ELISA. The format is functional, organism-based. As to conditions: Human immunodeficiency virus 1, isolate 92US657, MT2, 96 h.

As usually defined, the CC50 is the concentration at which the toxic effect on the cells reaches its halfway point. Low readings indicate greater toxicity to the cells, high ones lower toxicity to the cells. One may read the EC50 as the concentration needed to bring the measured effect to its halfway point.

`O=C(O)c1cccc(-c2ccc(/C=C3\SC(=S)N(CCc4ccccc4)C3=O)o2)c1O`: in data set [1], it took 16400 nM to reach half-maximal cytotoxicity (CC50 at 96 h). The EC50 in data set [2] was 61 nM; in data set [4], 477 nM. For the same compound, in data set [3], the selectivity ratio was determined as 269.

`O=C(O)c1cccc(-c2ccc(/C=C3\SC(=S)N(CCc4ccccc4)C3=O)o2)c1F` registered a CC50 at 96 h in data set [1] of 28100 nM. Also, the EC50 is 145 nM in data set [2] and 1080 nM in data set [4]. Also, the selectivity ratio in data set [3] is 194.

As for `O=C(O)c1cccc(-c2ccc(/C=C3\SC(=S)N(CCc4ccccc4)C3=O)o2)c1Cl`, the cytotoxic concentration (CC50) at 96 h in data set [1] turned out to be 30400 nM. Moreover, the figures for the EC50 in data set [2] and in data set [4] were 74 nM and 521 nM, respectively. Further, the selectivity ratio in data set [3] was 411.
